Screens: PubChem BioAssay, several laboratories
KCNK3 inh: human KCNK3 channel inhibition, primary screen | O14649 | CHO-KCNK3 thallium flux, FluxOR fluorescence; hits give low values | B-score at 10 µM | hit rate 0.84% among 340,000 | AID 602410;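 active means B-score under library mean minus 4 SD, starting fluorescence ratio at most library mean plus 5 SD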;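 further: more negative B-score means stronger inhibition of thallium flux through KCNK3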
KCNQ1 act: potentiates or activates the human KCNQ1 potassium channel; P51787; CHO-K1 KCNQ1, thallium flux FluxOR fluorescence; hits give high values; B-score at 10 µM; hit rate 0.35% among 310,000;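 active means fluorescence ratio B-score, a plate-corrected score, at least three library SD, with initial intensity B-score within 5 SD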
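Doses: Single concentration per compound, DMSO matched to controls | Test system: KCNQ1-transfected CHO-K1 cells | Timing: 90 min dye loading and 20 min compound exposure, both at room temperature | Measured by: Kinetic FluxOR thallium fluorescence, 10-s 1-Hz baseline, 110-s post-stimulus read | Medium: Assay buffer with matched DMSO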
hERG protect: compounds protecting human hERG from proarrhythmic drug block. CHO-hERG, FluxOR thallium flux, dofetilide IC70 present. activation (rescue from dofetilide block), less the hit threshold, % at 10 µM. hit rate 0.51% among 310,000;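 active means activation above the mean of controls blocked by dofetilide plus 5 SD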;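 further: thallium influx through hERG after potassium depolarization seen as dye fluorescence rise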
KCNK9 block: human KCNK9 channel inhibition; Q9NPC2; HEK293 KCNK9, FluxOR thallium flux fluorescence; hits give low values; B-score at 10 µM; hit rate 1.2% among 310,000;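 active means ratio B-score over 3 SD below the library mean, with starting fluorescence within 5 SD of its mean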;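 further: negative B-score means less thallium flux so channel inhibition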
Target sequence (Q9NPC2 whole entry, looked up): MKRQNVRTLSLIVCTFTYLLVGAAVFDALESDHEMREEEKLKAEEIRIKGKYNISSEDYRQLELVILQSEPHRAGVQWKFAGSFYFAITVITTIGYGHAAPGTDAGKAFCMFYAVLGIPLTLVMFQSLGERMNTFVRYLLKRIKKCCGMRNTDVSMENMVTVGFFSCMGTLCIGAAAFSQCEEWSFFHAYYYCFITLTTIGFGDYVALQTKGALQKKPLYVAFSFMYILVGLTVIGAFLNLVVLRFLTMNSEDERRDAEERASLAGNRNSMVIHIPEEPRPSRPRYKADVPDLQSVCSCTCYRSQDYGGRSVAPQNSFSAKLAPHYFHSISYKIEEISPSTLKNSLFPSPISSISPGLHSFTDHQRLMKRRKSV
KCNQ1 block: human KCNQ1 channel inhibition; B-score at 10 µM; AID 2642; P51787; CHO-K1 KCNQ1, FluxOR thallium flux fluorescence; hits give high values; hit rate 1.3% among 310,000;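 active means compounds whose thallium flux B-score, printed positive for inhibition, exceeds three library SD while starting fluorescence stays within three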;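 further: channel opened by potassium depolarization with thallium stimulus after 20 min compound exposure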
Cl transport mod: KCC2 (human) Cl- transport modulation; KCC2 cells, thallium flux FluoZin-2 fluorescence; Q9H2X9; B-score of Tl+ flux slope (higher = more flux/activation; lower = inhibition) at 10 µM; hit rate 2.2% among 190,000;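 active means thallium flux slope and its plate-corrected score both differing from the plate sample mean at a set confidence after two filtering rounds, in either direction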;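 further: slope of fluorescence scaled to starting intensity during 10 to 20 s after thallium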
KCNK9 inh conf: confirmation of human KCNK9 potassium channel inhibitors. shares compounds with KCNK9 block. HEK293 KCNK9 cells, FluxOR thallium flux fluorescence. inhibition, % at 10 µM. hit rate 43% among 4,900;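 active means thallium signal inhibited by more than 5 SD of the compound-free buffer control wells, on both duplicate plates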
Kir21 sel: tests whether KCNK9 modulators also affect mouse Kir2.1 | shares compounds with KCNK9 block | Kir2.1 cells, FluxOR thallium flux fluorescence | hit rate 4% among 4,900 | inhibition, % at 10 µM;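 active means thallium signal drop more than 5 SD beyond the mean of the no-compound control wells, seen in both duplicate plates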;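 further: signal is fluorescence rise after thallium addition divided by baseline fluorescence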
Target sequence (P35561 whole entry, looked up): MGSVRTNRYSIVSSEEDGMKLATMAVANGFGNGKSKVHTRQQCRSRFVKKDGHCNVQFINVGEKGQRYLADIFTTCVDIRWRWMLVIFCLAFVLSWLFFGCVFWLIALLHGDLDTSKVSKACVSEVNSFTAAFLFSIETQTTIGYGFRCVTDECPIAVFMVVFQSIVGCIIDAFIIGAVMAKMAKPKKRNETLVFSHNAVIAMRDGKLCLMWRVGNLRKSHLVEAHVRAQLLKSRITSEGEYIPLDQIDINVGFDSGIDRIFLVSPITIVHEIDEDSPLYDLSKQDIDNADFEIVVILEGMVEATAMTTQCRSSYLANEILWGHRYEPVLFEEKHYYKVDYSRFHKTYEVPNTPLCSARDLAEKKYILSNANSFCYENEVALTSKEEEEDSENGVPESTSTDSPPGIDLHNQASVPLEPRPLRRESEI
HEK293 Tl ctr: second check of KCNK9 modulator effects in non-induced HEK293 cells | shares compounds with KCNK9 block | FluxOR thallium flux | inhibition, % at 10 µM | hit rate 40% among 4,900 | AID 492997;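 active means thallium signal drop beyond 5 SD of the untreated control mean, on both duplicate plates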
Large screens that a line does not name were inactive (follow-up assays come after a bar, where shown). An excerpt weighted towards active compounds, which were near 4.1% of everything screened.

CC1CCN(c2ccccc2NC(=O)c2cc([N+](=O)[O-])ccc2N2CCOCC2)CC1	KCNK9 block -9.82, KCNQ1 block 8 (no result: Cl transport mod) | KCNK9 inh conf 30.5% | Kir21 sel inactive | HEK293 Tl ctr 30.0%
CCC(C)n1c(=O)c(C(=O)Nc2ccccc2S(N)(=O)=O)c(O)c2ccccc21 (centres undefined)	none
CC[n+]1c(/C=C/c2ccc(N(C)C)cc2)ccc2ccccc21	KCNK9 block -11.8 | KCNK9 inh conf 60.0% | Kir21 sel 85.0% | HEK293 Tl ctr 59.5%
O=C(NC(=S)NNC(=O)c1ccco1)c1ccccc1	none (no result: Cl transport mod)
CC(C)(C)c1ncc(S(=O)(=O)c2ccc(C(F)(F)F)cn2)c(N)n1	none
S=c1[nH]c2ccc3ccccc3c2[nH]1	none
COc1ccc(Oc2ncc(CN3CCN(c4ccccc4)CC3)s2)cc1	none | KCNK9 inh conf inactive | Kir21 sel inactive | HEK293 Tl ctr inactive
Cc1ccc(S(=O)(=O)NC(CCC(N)=O)C(=O)NCc2ccc3c(c2)OCO3)c(C)c1 (centres undefined)	none (no result: KCNQ1 act, hERG protect, KCNK9 block, KCNQ1 block, Cl transport mod)
Cc1nc(N2CCN(S(=O)(=O)c3ccccc3C#N)CC2)c2c(-c3ccccc3)csc2n1	none (no result: KCNQ1 act, hERG protect, KCNK9 block, KCNQ1 block, Cl transport mod)
Cc1cccc(NC(=S)N2CCCC2)c1	none (no result: Cl transport mod)
CSc1nc(O)c(N=Nc2ccc(F)cc2F)c(=O)[nH]1	none (no result: Cl transport mod)
Cc1ccc(C)c(N2CCN(C3CCCC(C)C3)CC2)c1 (centres undefined)	none (no result: Cl transport mod) | KCNK9 inh conf inactive | Kir21 sel inactive | HEK293 Tl ctr inactive
CC(C)c1cc(CN2CCN(CCC#N)CC2)cc(C(C)C)c1O	none | KCNK9 inh conf inactive | Kir21 sel inactive | HEK293 Tl ctr inactive
O=C(NC(=S)Nc1ccc(CN2CCOCC2)cc1)c1ccc(-c2ccc(Cl)cc2)o1	none (no result: KCNK3 inh)
Cc1ccc(C)c(NC(=O)c2oc(=O)c3ccccc3c2-c2ccccc2)c1	KCNK9 block -15.2 | KCNK9 inh conf 64.5% | Kir21 sel inactive | HEK293 Tl ctr 44.0%
COc1ccc(NC(=O)CN2CCN(c3ccccc3Cl)CC2)cc1	none | KCNK9 inh conf inactive | Kir21 sel inactive | HEK293 Tl ctr inactive
O=C(NCc1ccco1)c1cc(NS(=O)(=O)c2cccc([N+](=O)[O-])c2)ccc1O	none | KCNK9 inh conf inactive | Kir21 sel inactive | HEK293 Tl ctr inactive
Cc1ccc(C2=Nc3ccccc3SC(c3cccc([N+](=O)[O-])c3)C2)cc1 (centres undefined)	KCNK3 inh -13, KCNK9 block -13 | KCNK9 inh conf 71% | Kir21 sel inactive | HEK293 Tl ctr 40%
COc1ccc(NC(=O)CN(C)C(=O)/C=C/c2cn(-c3ccccc3)nc2-c2ccc(C)cc2)cc1	none (no result: Cl transport mod)
CCOc1ccc(NS(=O)(=O)c2ccc3c(c2)n(C)c(=O)n3C)cc1	none (no result: Cl transport mod)
Cc1ccccc1OCCN1CCC(Cc2ccccc2)CC1	none | KCNK9 inh conf inactive | Kir21 sel inactive | HEK293 Tl ctr inactive
CC1SCC(NC(=O)c2cccc(Cl)c2)CS1 (centres undefined)	KCNK9 block -10 | KCNK9 inh conf 44.0% | Kir21 sel inactive | HEK293 Tl ctr 26.5%
O=c1[nH]c(=O)n(Cc2ccco2)c2c1C(C(F)(F)F)(C(F)(F)F)N=C(CCc1ccccc1)N2	none (no result: Cl transport mod)
COc1ccc(-c2cc(C(F)(F)F)n3ncc(C(=O)N(C)Cc4ccccc4)c3n2)cc1	none | KCNK9 inh conf inactive | Kir21 sel inactive | HEK293 Tl ctr inactive
COc1ccc(Br)cc1CNC(=O)C1CCCN(S(=O)(=O)N2CC(C)CC(C)C2)C1 (centres undefined)	KCNK9 block -8.5 (no result: Cl transport mod) | KCNK9 inh conf inactive | Kir21 sel inactive | HEK293 Tl ctr inactive
Cc1ccc(NC(=O)c2ccc(=O)[nH]n2)cc1S(=O)(=O)Nc1ccc(SC(F)F)cc1	none (no result: KCNQ1 act, hERG protect, KCNK9 block, KCNQ1 block, Cl transport mod)
CCCCn1c(SCc2cccc([N+](=O)[O-])c2)nc2ccsc2c1=O	KCNK9 block -16.1, KCNQ1 block 6 | KCNK9 inh conf 80.0% | Kir21 sel inactive | HEK293 Tl ctr 38.5%
CCOc1ccc(-c2nnc3ccc(SCC(=O)Nc4nc5ccc(C)cc5s4)nn23)cc1	KCNK9 block -11 | KCNK9 inh conf 70% | Kir21 sel inactive | HEK293 Tl ctr inactive
CCC(=O)OCCNc1cc(SCCC(=O)OC)c2nonc2c1[N+](=O)[O-]	none
O=C(N[C@@H](Cc1ccc(Br)cc1)C(=O)O)OCC1c2ccccc2-c2ccccc21	none (no result: Cl transport mod) | KCNK9 inh conf inactive | Kir21 sel inactive | HEK293 Tl ctr inactive
CCc1ccccc1NC(=O)/C(C#N)=C\c1ccc(Sc2ccccc2)o1	KCNK3 inh -9.4, KCNK9 block -11 | KCNK9 inh conf 40% | Kir21 sel inactive | HEK293 Tl ctr 49%
COc1cc2c(cc1OC)-c1nnc(-c3ccco3)n1C1(CCCC1)C2	KCNK9 block -12.6 | KCNK9 inh conf 46.5% | Kir21 sel inactive | HEK293 Tl ctr 28.5%
CCCn1c(C)cc(C(=O)CSc2nc3ccccc3c(=O)n2Cc2ccco2)c1C	none | KCNK9 inh conf inactive | Kir21 sel inactive | HEK293 Tl ctr inactive
O=c1c2c(ncn2C2CCCC2)n(Cc2ccccc2)c(=O)n1CCOc1ccc(Br)cc1	none | KCNK9 inh conf inactive | Kir21 sel inactive | HEK293 Tl ctr inactive
C[C@@H]1CCC(=O)N(CC[C@H](Oc2ccccc2)c2ccccc2)CC1	KCNK9 block -15 (no result: Cl transport mod) | KCNK9 inh conf 74% | Kir21 sel inactive | HEK293 Tl ctr 36%
C/C=C/C(O)c1ccc2ccccc2c1 (centres undefined)	none (no result: KCNK3 inh, Cl transport mod)
CCCc1cc(=O)oc2cc(C)cc(OC(C)C(=O)NCc3ccncc3)c12 (centres undefined)	none (no result: Cl transport mod)
COc1ccc(NC(=O)C2=C(C)C(=O)OC23CCC(C)CC3)c(OC)c1 (centres undefined)	none
O=C(Nc1ccccc1-c1nnc(SCc2ccccc2)o1)c1ccccc1	none (no result: Cl transport mod) | KCNK9 inh conf inactive | Kir21 sel inactive | HEK293 Tl ctr inactive
CCCOc1ccc(-c2c(=O)n(O)c3ccccc3[n+]2[O-])cc1	hERG protect 28.3, KCNK9 block -8.88 (no result: Cl transport mod) | KCNK9 inh conf inactive | Kir21 sel inactive | HEK293 Tl ctr inactive
CCCCn1c(SCc2nc(N)nc(Nc3ccccc3C)n2)nc2ccccc2c1=O	KCNK9 block -9.46 | KCNK9 inh conf 39.5% | Kir21 sel inactive | HEK293 Tl ctr inactive
COc1ccc(C)cc1NC(=O)CN(Cc1nnc(-c2ccc(Cl)cc2)o1)C1CCCC1	KCNK9 block -12.4 | KCNK9 inh conf 36.0% | Kir21 sel inactive | HEK293 Tl ctr 32.5%
